Measured values from ChEMBL document CHEMBL4765297, “In silico/in vitro screening and hit evaluation identified new phenothiazine anti-prion derivatives” (Eur J Med Chem, 2020).
Activity calls are given as the source filed them.

How the values were obtained:
ScN2a [1] = experiment: Anti-prion activity against RML prion protein in mouse N2a cells assessed as Scrapie prion protein level at 1 uM in presence of proteinase K by Western blotting analysis relative to control; type: cell-based
How it was run: (§1)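 ScN2a or ScGT1 cells chronically infected with RML or 22L prions (N2a in MEM/10% FBS; GT1 in DMEM/10% FBS) treated 4 days with compound (DMSO stock diluted in EtOH, then medium; final DMSO ≤0.1%). Immunoblot with anti-PrP Fab W226, ECL, densitometry, normalized to untreated control (100%).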

N2a [2] = experiment: Cytotoxicity against mouse N2a cells assessed as reduction in cell viability incubated for 30 mins by Calcein assay; type: cell-based; settings: 0.5 h
How it was run: (§2)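 N2a, ScN2a, GT1 or ScGT1 cells seeded (2.5×10^4/mL MEM for N2a lines; 3×10^4/mL DMEM for GT1 lines), settled 1 day. Treated at 0.1, 1 and 10 µM for 5 days at 37 °C, 5% CO2. Read-outs: MTT (5 mg/mL, 3 h, DMSO/2-propanol solubilization, A590); CCK-8 (4 h, A450); calcein-AM (2.5 µM added, 30 min, 492/525 nm). Viability threshold 80%.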

N2a [3] = experiment: Cytotoxicity against mouse N2a cells assessed as reduction in cell viability incubated for 3 hrs by MTT assay; type: cell-based; how it was run: as §2
ScN2a [4] = experiment: Anti-prion activity against RML prion protein in mouse N2a cells assessed as Scrapie prion protein level at 1 uM in absence of proteinase K by Western blotting analysis relative to control; type: cell-based; how it was run: as §1
N2a [5] = experiment: Cytotoxicity against mouse N2a cells assessed as reduction in cell viability incubated for 4 hrs by CCK-8 assay; type: cell-based; how it was run: as §2
ScN2a [6] = experiment: Anti-prion activity in mouse ScN2a cells at 1N in absence of proteinase K by Western blotting analysis relative to control; type: functional
How it was run: (§3)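 Filtered through 3 kDa centrifugal membrane; filtrate (or compound alone, with or without filtration) given to ScN2a cells 4 days. PK-digested/undigested lysates immunoblotted with W226; three independent experiments, control normalized to 100%.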

ScN2a [7] = experiment: Anti-prion activity against RML prion protein in mouse ScN2a cells assessed as Scrapie prion protein level at 4 uM in presence of proteinase K by Western blotting analysis relative to control; type: cell-based; how it was run: as §1
ScGT1 [8] = experiment: Anti-prion activity against RML prion protein in mouse ScGT1 cells assessed as Scrapie prion protein level at 4 uM in presence of proteinase K by Western blotting analysis relative to control; type: cell-based; how it was run: as §1
N2a [9] = experiment: Anti-prion activity in mouse N2a cells assessed as effect on localization of cell membrane at 4 uM by immunofluorescence staining assay; type: functional, cell-based
How it was run: (§4)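 N2a cells on poly-lysine coverslips treated with 0.4 or 4 µM. Chilled on ice 15 min, live surface staining with W226 (1:200) 20 min on ice, then fixed in 4% PFA and blocked in 7% goat serum. Alexa488 anti-mouse secondary 1 h, DAPI counterstain, confocal imaging of surface PrPC.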

ScN2a [10] = experiment: Cytotoxicity against mouse ScN2a cells upto 10 uM; type: cell-based; how it was run: as §2
ScGT1 [11] = experiment: Anti-prion activity against 22L prion protein in mouse ScGT1 cells assessed as Scrapie prion protein level at 4 uM in absence of proteinase K by Western blotting analysis relative to control; type: cell-based; how it was run: as §1
ScN2a [12] = experiment: Anti-prion activity in mouse ScN2a cells at 1:1 Prp to compound concentration in presence of proteinase K by Western blotting analysis relative to control; type: functional; how it was run: as §3
ScGT1 [13] = experiment: Anti-prion activity against RML prion protein in mouse ScGT1 cells assessed as Scrapie prion protein level at 4 uM in absence of proteinase K by Western blotting analysis relative to control; type: cell-based; how it was run: as §1
ScN2a [14] = experiment: Anti-prion activity in mouse ScN2a cells in absence of proteinase K by Western blotting analysis relative to control; type: functional; how it was run: as §1
ScN2a [15] = experiment: Anti-prion activity in mouse ScN2a cells at 1:1 Prp to compound concentration in absence of proteinase K by Western blotting analysis relative to control; type: functional; how it was run: as §3
ScN2a [16] = experiment: Anti-prion activity in mouse ScN2a cells at 1:2 Prp to compound concentration in presence of proteinase K by Western blotting analysis relative to control; type: functional; how it was run: as §3
ScGT1 [17] = experiment: Anti-prion activity against 22L prion protein in mouse ScGT1 cells assessed as Scrapie prion protein level at 4 uM in presence of proteinase K by Western blotting analysis relative to control; type: cell-based; how it was run: as §1
ScN2a [18] = experiment: Anti-prion activity in mouse ScN2a cells at 1:2 Prp to compound concentration in absence of proteinase K by Western blotting analysis relative to control; type: functional; how it was run: as §3
ScN2a [19] = experiment: Anti-prion activity in mouse ScN2a cells at 2:1 Prp to compound concentration in presence of proteinase K by Western blotting analysis relative to control; type: functional; how it was run: as §3
ScN2a [20] = experiment: Anti-prion activity in mouse ScN2a cells at 1N in presence of proteinase K by Western blotting analysis relative to control; type: functional; how it was run: as §3
N2a [21] = experiment: Anti-prion activity in mouse N2a cells assessed as effect on localization of cell membrane at 0.4 uM by immunofluorescence staining assay; type: functional, cell-based; how it was run: as §4
ScN2a [22] = experiment: Anti-prion activity in mouse ScN2a cells at 1:5 Prp to compound concentration in presence of proteinase K by Western blotting analysis relative to control; type: functional; how it was run: as §3
ScN2a [23] = experiment: Anti-prion activity in mouse ScN2a cells at 2:1 Prp to compound concentration in absence of proteinase K by Western blotting analysis relative to control; type: functional; how it was run: as §3
ScN2a [24] = experiment: Anti-prion activity against 22L prion protein in mouse ScN2a cells assessed as Scrapie prion protein level at 4 uM in absence of proteinase K by Western blotting analysis relative to control; type: cell-based; how it was run: as §1
ScN2a [25] = experiment: Anti-prion activity against RML prion protein in mouse ScN2a cells assessed as Scrapie prion protein level at 4 uM in absence of proteinase K by Western blotting analysis relative to control; type: cell-based; how it was run: as §1
[26] = Anti-prion activity against RML prion protein in mouse ScN2a cells in presence of proteinase K by Western blotting analysis; type: cell-based
How it was run: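 ScN2a-RML cells treated 4 days with 8 concentrations from 0 to 4 µM. Lysates PK-digested (10 µg PK, 1 h, 37 °C) and ultracentrifuged. Pellets denatured in 8 M GdnHCl and coated on ELISA plates overnight at 4 °C. Detection with W226 (1.5 µg/mL), HRP secondary and TMB, A450. IC50 taken from the dose-response curve, with Western blot confirmation.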

ScN2a [27] = experiment: Anti-prion activity in mouse ScN2a cells in presence of proteinase K by Western blotting analysis relative to control; type: functional; how it was run: as §1
ScN2a [28] = experiment: Anti-prion activity in mouse ScN2a cells at 1:5 Prp to compound concentration in absence of proteinase K by Western blotting analysis relative to control; type: functional; how it was run: as §3
ScN2a [29] = experiment: Anti-prion activity against 22L prion protein in mouse ScN2a cells assessed as Scrapie prion protein level at 4 uM in presence of proteinase K by Western blotting analysis relative to control; type: cell-based; how it was run: as §1

CCc1ccc(CNC(=O)CSc2c3c(nc4cc(Cl)ccc24)CCCC3)cc1
Activity (ScN2a [1]): 77.1%
Activity (N2a [2]): Non-Toxic
Activity (N2a [3]): Non-Toxic
Activity (ScN2a [4]): 83.5%
Activity (N2a [5]): Non-Toxic

Cn1c(CSc2ccnc3cc(Cl)ccc23)nnc1SCC(=O)N1CCN(c2ccccc2)CC1
Activity (ScN2a [1]): 88%
Activity (N2a [2]): Non-Toxic
Activity (N2a [3]): Non-Toxic
Activity (ScN2a [4]): 85.8%
Activity (N2a [5]): Non-Toxic

CCOc1ccc(CNC(=O)CSc2c3c(nc4cc(Cl)ccc24)CCCC3)cc1
Activity (ScN2a [1]): 102%
Activity (N2a [2]): Non-Toxic
Activity (N2a [3]): Non-Toxic
Activity (ScN2a [4]): 110%
Activity (N2a [5]): Non-Toxic

O=C(Nc1ccc(Oc2ccccc2)cc1)c1cc2cc3ccc(Cl)cc3nc2o1
Activity (ScN2a [1]): 109%
Activity (N2a [2]): Non-Toxic
Activity (N2a [3]): Non-Toxic
Activity (ScN2a [4]): 92.6%
Activity (N2a [5]): Non-Toxic

C/C(=N\Nc1ccnc2cc(Cl)ccc12)c1ccc2c(c1)N(CCCN(C)C)c1ccccc1S2
Activity (ScN2a [1]): 11.9%
Activity (ScN2a [4]): 68.7%

C/C(=N\Nc1ccnc2cc(Cl)ccc12)c1ccc2c(c1)N(CCN1CCOCC1)c1ccccc1S2
Activity (ScN2a [1]): 70.3%
Activity (ScN2a [4]): 95.3%

Cn1c(=O)c2cc(C(=O)Nc3ccc(Oc4ccccc4)cc3)sc2c2ccc(Cl)cc21
Activity (ScN2a [1]): 94.4%
Activity (N2a [2]): Non-Toxic
Activity (N2a [3]): Non-Toxic
Activity (ScN2a [4]): 92.5%
Activity (N2a [5]): Non-Toxic

C/C(=N\Nc1ccnc2cc(Cl)ccc12)c1ccc2c(c1)N(CCN(C)C)c1ccccc1S2
Activity (ScN2a [1]): 8.6%
Activity (ScN2a [4]): 60.2%

Cc1cc(/C=N/Nc2ccnc3cc(Cl)ccc23)c(C)cc1/C=N/Nc1ccnc2cc(Cl)ccc12
Activity (ScN2a [1]): 70.9%
Activity (N2a [2]): Non-Toxic
Activity (N2a [3]): Non-Toxic
Activity (ScN2a [4]): 63.8%
Activity (N2a [5]): Non-Toxic

C/C(=N\Nc1ccnc2cc(Cl)ccc12)c1ccc2c(c1)N(CCN1CCN(C)CC1)c1ccccc1S2
Activity (ScN2a [1]): 4.4%
Activity (ScN2a [4]): 55.9%

Cn1c(=O)c2cc(C(=O)N3CCC(Cc4ccccc4)CC3)sc2c2ccc(Cl)cc21
Activity (ScN2a [1]): 82.4%
Activity (N2a [2]): Non-Toxic
Activity (N2a [3]): Non-Toxic
Activity (ScN2a [4]): 99.6%
Activity (N2a [5]): Non-Toxic

C/C(=N\Nc1ccnc2cc(Cl)ccc12)c1ccc2c(c1)N(CCN1CCCCC1)c1ccccc1S2
Activity (ScN2a [1]): 13.6%
Activity (ScN2a [4]): 70.2%

COc1ccc2nc(NC(=O)c3cc4c(=O)n(C)c5cc(Cl)ccc5c4s3)sc2c1
Activity (ScN2a [1]): 85.4%
Activity (N2a [2]): Non-Toxic
Activity (N2a [3]): Non-Toxic
Activity (ScN2a [4]): 69.1%
Activity (N2a [5]): Non-Toxic

COC(=O)c1ccc(COc2ccc(/C=N/Nc3ccnc4cc(Cl)ccc34)cc2OC)cc1
Activity (ScN2a [1]): 82.3%
Activity (N2a [2]): Non-Toxic
Activity (N2a [3]): Non-Toxic
Activity (ScN2a [4]): 95.6%
Activity (N2a [5]): Non-Toxic

C/C(=N\Nc1ccnc2cc(Cl)ccc12)c1ccc2c(c1)Nc1ccccc1S2
Activity (ScN2a [1]): 35.6%
Activity (ScN2a [6]): 51.7%
Activity (ScN2a [7]): 9.4%
Activity (N2a [2]): Non-Toxic
Activity (ScGT1 [8]): 12.3%
Activity (N2a [9]): inactive
Activity (ScN2a [10]): Non-Toxic
Activity (ScGT1 [11]): 39.2%
Activity (N2a [3]): Non-Toxic
Activity (ScN2a [12]): 90.1%
Activity (ScGT1 [13]): 42%
Activity (ScN2a [14]): 48.8%
Activity (ScN2a [15]): 117.6%
Activity (ScN2a [16]): 65.7%
Activity (ScGT1 [17]): 11%
Activity (ScN2a [18]): 98.4%
Activity (ScN2a [19]): 108.2%
Activity (ScN2a [20]): 22.6%
Activity (N2a [21]): inactive
Activity (ScN2a [22]): 13.6%
Activity (ScN2a [23]): 114.4%
Activity (ScN2a [4]): 55.7%
Activity (N2a [5]): Non-Toxic
Activity (ScN2a [24]): 48.7%
Activity (ScN2a [25]): 62.1%
IC50 [26]: 420 nM
Activity (ScN2a [27]): 25.2%
Activity (ScN2a [28]): 41%
Activity (ScN2a [29]): 5.1%
